Details in all cases: stereoisomer not certain
For assay [1], the system named is OR2C1. The procedure, abridged:
(§1)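 Whether a receptor–molecule pair is responsive (active) rests on the original authors' judgment that its measured signal was statistically different from baseline. Pairs without that judgment are non-responsive (inactive). Sources used varied assay methods, commonly transient luciferase assays in mammalian cell lines.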
Target sequence in this assay (as listed by the source): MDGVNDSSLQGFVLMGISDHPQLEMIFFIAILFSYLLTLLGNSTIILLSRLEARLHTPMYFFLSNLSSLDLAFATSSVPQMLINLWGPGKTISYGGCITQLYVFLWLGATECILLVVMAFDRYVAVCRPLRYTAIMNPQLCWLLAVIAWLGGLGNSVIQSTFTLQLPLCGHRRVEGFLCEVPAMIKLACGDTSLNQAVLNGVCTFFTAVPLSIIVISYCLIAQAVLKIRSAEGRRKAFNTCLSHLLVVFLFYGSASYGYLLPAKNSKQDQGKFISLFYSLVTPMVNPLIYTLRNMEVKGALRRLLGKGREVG

Assay [2] has as its system OR2C3. The procedure, abridged: as §1
Target sequence in this assay (as listed by the source): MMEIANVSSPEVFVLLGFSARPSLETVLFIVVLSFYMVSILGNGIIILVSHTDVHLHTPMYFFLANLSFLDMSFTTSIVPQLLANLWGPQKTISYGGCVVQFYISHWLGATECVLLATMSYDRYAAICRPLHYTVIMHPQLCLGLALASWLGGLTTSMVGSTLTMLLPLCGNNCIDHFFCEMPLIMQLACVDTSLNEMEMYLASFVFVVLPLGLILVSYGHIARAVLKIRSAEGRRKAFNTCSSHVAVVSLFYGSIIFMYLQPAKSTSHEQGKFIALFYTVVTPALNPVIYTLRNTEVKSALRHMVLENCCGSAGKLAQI
The subject of assay [3] is OR2C3. In outline:
as §1
Target sequence in this assay (as listed by the source): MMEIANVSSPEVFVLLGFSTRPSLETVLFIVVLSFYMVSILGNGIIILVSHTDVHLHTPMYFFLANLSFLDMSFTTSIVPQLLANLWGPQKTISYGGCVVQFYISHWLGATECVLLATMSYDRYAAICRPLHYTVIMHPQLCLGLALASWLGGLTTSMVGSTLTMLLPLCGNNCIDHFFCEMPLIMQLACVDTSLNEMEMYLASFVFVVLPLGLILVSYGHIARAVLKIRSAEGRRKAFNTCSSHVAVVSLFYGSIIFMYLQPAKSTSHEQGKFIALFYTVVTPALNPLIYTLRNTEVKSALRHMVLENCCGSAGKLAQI
The source holds these as a separate data set.

The next assay concerns the target OR2D2 (Homo sapiens) (UniProt Q9H210). In outline:
as §1

The next assay has as its system OR2D2 S148P I163T M202T. In outline:
as §1

For the next assay, the target named is OR2D3 (Homo sapiens) (UniProt Q8NGH3). The procedure, abridged:
as §1

A further assay has as its system OR2D3 R155W. The procedure, abridged: as §1
In another assay the target is OR2F1 (Homo sapiens) (UniProt Q13607). The procedure, abridged: as §1
A further assay concerns the target OR2F2 (Homo sapiens) (UniProt O95006). The procedure, abridged: as §1
For a further assay, the target named is T1, OR2G2 (Homo sapiens) (UniProt Q8NGZ5).
T1 sequence (whole entry): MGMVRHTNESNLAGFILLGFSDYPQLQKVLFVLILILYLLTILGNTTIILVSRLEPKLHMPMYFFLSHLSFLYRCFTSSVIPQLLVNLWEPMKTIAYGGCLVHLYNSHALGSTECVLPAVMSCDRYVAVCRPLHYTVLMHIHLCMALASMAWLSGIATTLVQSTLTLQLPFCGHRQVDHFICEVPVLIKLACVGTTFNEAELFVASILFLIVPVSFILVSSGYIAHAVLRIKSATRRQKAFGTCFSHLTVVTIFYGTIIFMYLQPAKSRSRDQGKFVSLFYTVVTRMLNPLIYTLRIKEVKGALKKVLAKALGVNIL
In outline: as §1

The next assay concerns OR2G2 L167P R236G. The procedure, abridged: as §1
A further assay concerns the target OR2G3 (Homo sapiens) (UniProt Q8NGZ4). The procedure, abridged:
as §1

A further assay relates to OR2G3 I289V. In outline:
as §1

The target in the next assay is OR2G6 (Homo sapiens) (UniProt Q5TZ20). The procedure, abridged: as §1
Assay [4] relates to OR2C1. The procedure, abridged: as §1
Target sequence in this assay (as listed by the source): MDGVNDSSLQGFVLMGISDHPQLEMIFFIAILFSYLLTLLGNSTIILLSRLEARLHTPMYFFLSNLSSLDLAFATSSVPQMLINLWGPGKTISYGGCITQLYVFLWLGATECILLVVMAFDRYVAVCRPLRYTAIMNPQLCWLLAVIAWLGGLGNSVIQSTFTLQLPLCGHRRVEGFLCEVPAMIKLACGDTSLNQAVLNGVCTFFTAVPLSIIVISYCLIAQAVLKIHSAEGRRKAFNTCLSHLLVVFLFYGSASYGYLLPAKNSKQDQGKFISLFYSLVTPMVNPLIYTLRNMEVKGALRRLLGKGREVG
The source holds these as a separate data set.

Assay [5] relates to OR2C1. The procedure, abridged:
as §1
Target sequence in this assay (as listed by the source): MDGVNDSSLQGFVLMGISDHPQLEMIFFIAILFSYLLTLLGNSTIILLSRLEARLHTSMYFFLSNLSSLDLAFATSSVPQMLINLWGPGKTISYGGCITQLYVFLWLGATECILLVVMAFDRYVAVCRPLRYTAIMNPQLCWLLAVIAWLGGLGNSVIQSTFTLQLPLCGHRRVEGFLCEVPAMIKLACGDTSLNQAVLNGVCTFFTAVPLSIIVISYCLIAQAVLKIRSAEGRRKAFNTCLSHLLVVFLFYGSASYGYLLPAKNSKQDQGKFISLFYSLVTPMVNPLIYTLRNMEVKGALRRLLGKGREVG
The source holds these as a separate data set.

For assay [6], the system named is OR2C1. In outline:
as §1
Target sequence in this assay (as listed by the source): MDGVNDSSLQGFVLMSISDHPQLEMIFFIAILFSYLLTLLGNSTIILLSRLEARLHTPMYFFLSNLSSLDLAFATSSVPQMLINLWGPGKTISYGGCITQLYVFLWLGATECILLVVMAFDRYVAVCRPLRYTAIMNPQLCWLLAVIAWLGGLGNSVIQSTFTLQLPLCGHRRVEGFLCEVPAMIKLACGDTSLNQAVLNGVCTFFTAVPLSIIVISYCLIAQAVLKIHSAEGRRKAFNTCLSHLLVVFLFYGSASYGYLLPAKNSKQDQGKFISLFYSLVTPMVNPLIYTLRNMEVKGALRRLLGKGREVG
The source holds these as a separate data set.

The subject of assay [7] is OR2C1. In outline:
as §1
Target sequence in this assay (as listed by the source): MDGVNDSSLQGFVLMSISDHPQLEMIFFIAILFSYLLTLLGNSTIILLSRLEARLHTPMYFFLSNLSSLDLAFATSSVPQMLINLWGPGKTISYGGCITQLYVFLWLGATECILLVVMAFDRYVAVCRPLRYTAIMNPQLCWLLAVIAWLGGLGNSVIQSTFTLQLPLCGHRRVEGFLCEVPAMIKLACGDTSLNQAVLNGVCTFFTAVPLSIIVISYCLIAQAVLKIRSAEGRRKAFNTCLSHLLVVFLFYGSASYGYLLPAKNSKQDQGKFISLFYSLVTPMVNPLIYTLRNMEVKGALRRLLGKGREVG
The source holds these as a separate data set.

The test system of assay [8] is OR2C1. In outline: as §1
Target sequence in this assay (as listed by the source): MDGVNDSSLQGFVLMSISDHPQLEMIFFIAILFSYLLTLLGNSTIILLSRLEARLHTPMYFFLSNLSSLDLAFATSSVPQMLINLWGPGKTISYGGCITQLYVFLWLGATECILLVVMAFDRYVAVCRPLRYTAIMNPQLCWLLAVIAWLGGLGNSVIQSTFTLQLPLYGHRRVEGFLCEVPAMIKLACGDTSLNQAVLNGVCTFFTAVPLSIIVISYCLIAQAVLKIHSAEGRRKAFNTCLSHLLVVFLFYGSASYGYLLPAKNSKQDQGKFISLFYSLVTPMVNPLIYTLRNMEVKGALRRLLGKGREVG
This is another data set of the same source.

Another assay has as its target OR2C3 (Homo sapiens) (UniProt Q8N628). The procedure, abridged: as §1
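Also: active if original authors judged signal statistically different from baseline.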

Sequence of OR2G6 (Homo sapiens) (Q5TZ20 whole entry): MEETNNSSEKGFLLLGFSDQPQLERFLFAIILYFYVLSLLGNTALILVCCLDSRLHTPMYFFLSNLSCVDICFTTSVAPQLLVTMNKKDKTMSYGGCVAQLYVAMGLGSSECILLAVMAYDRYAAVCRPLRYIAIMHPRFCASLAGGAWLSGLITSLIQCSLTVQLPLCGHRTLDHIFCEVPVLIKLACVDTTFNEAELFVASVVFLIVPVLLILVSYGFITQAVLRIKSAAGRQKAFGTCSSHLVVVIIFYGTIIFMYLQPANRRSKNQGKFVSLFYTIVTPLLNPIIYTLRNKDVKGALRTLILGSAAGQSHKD
Sequence of OR2F2 (Homo sapiens) (O95006 whole entry): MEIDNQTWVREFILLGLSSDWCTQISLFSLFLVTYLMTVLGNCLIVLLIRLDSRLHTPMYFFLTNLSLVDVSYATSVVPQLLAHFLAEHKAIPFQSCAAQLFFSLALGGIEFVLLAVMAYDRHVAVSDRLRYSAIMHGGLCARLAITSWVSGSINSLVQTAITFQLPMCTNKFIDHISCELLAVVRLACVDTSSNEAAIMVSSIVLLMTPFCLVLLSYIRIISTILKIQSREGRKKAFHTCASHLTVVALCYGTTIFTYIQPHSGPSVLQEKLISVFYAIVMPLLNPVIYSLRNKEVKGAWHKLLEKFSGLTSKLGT
Sequence of OR2G3 (Homo sapiens) (Q8NGZ4 whole entry): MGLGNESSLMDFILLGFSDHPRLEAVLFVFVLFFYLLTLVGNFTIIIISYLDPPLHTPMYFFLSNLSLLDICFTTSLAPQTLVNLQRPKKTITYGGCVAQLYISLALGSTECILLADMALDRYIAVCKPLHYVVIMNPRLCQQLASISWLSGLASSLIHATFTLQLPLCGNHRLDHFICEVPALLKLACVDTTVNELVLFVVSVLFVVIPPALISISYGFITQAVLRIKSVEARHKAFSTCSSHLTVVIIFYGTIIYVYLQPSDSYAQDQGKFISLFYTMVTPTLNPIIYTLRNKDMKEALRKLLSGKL
Sequence of OR2D2 (Homo sapiens) (Q9H210 whole entry): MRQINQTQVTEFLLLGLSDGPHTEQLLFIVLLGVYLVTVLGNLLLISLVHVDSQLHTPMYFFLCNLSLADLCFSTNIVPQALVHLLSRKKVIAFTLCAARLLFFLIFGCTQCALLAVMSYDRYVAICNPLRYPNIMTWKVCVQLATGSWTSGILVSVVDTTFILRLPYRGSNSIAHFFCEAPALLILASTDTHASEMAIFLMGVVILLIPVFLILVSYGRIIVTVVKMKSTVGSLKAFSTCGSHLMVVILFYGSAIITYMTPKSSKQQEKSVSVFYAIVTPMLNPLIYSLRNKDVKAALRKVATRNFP
Sequence of OR2F1 (Homo sapiens) (Q13607 whole entry): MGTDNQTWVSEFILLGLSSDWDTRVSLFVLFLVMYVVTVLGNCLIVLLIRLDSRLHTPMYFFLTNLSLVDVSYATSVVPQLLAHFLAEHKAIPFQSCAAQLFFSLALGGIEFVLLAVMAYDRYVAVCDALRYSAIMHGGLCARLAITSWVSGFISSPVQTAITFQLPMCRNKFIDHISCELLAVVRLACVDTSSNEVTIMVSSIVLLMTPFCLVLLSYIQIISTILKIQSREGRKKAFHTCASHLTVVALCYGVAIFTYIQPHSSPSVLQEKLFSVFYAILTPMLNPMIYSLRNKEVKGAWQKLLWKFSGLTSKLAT
Sequence of OR2D3 (Homo sapiens) (Q8NGH3 whole entry): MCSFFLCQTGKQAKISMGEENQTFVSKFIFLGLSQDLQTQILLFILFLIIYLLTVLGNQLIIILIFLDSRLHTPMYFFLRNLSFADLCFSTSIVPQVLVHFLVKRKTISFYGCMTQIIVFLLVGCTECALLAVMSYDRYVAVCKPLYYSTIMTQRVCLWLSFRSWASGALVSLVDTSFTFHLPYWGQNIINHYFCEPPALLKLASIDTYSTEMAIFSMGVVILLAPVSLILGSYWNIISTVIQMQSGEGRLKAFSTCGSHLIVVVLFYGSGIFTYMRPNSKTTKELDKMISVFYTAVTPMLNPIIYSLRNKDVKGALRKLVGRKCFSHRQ
Sequence of OR2G3 I289V (as listed by the source, stated change not applied): as the sequence (Q8NGZ4 whole entry) above, with I289V counted along it
Sequence of OR2C3 (Homo sapiens) (Q8N628 whole entry): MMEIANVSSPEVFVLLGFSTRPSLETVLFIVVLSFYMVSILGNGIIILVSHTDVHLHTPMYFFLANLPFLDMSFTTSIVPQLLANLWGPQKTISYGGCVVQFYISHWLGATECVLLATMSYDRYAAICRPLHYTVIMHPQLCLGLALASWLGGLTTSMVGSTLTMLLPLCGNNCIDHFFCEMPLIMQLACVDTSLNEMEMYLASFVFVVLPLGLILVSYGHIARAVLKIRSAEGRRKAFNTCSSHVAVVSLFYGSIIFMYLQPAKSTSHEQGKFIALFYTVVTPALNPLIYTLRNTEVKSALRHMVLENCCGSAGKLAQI
Sequence of OR2D3 R155W (as listed by the source, stated change not applied): as the sequence (Q8NGH3 whole entry) above, with R155W counted along it

For the molecule `C=CCOC(=O)Cc1ccccc1`, the “odorant receptor agonist call” value in the assay on OR2C1 [1], with OR2C3 [2], with OR2C3 [3], in the assay with OR2D2 (Homo sapiens), in the assay with OR2D2 S148P I163T M202T and with OR2D3 (Homo sapiens) was “inactive” each time. Moreover, the “odorant receptor agonist call” value with OR2D3 R155W, in the assay with OR2F1 (Homo sapiens), with OR2F2 (Homo sapiens), in the assay with OR2G2 (Homo sapiens), in the assay with OR2G2 L167P R236G and with OR2G3 (Homo sapiens) was “inactive” throughout. Besides, the “odorant receptor agonist call” value in the assay on OR2G3 I289V and with OR2G6 (Homo sapiens) was “inactive” each time.
In the case of `C=CCc1ccc(OC)cc1`, the “odorant receptor agonist call” value with OR2G2 (Homo sapiens) was “inactive”.
As to `O=Cc1ccccc1`, the “odorant receptor agonist call” value with OR2G2 (Homo sapiens) was “inactive”.
Take `O=CC=Cc1ccccc1`: the “odorant receptor agonist call” value with OR2C1 [4], with OR2C1 [1], in the assay on OR2C1 [5] and with OR2C1 [6] was “inactive” throughout. Moreover, the “odorant receptor agonist call” value with OR2C1 [7] and in the assay with OR2C1 [8] was “active” throughout.
For `Cc1c([N+](=O)[O-])c(C)c([N+](=O)[O-])c(C(C)(C)C)c1[N+](=O)[O-]`, the “odorant receptor agonist call” value with OR2C3 (Homo sapiens), with OR2D2 (Homo sapiens), with OR2D3 (Homo sapiens), in the assay with OR2F1 (Homo sapiens), in the assay with OR2F2 (Homo sapiens) and with OR2G2 (Homo sapiens) was “inactive” each time. For the same molecule, the “odorant receptor agonist call” value with OR2G3 (Homo sapiens) and with OR2G6 (Homo sapiens) was “inactive” each time.
